Sampled rows, rich in hits. Any-hit rate of the full collection: about 2.4%.
MC4R antagonist = blocks human MC4R cAMP signaling | P32245 | MC4R-expressing cells, MTII-stimulated cAMP, LANCE TR-FRET | inhibition, % at 6.5 µM | 360,000 compounds, 0.48% hits;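 active = inhibition above its plate's cutoff, the mean of tested wells on that plate plus 3 SD, cut at about 29% in these data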;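 note: 0% = Melanotan II alone and 100% = Melanotan II plus saturating MCL0020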
Target sequence (P32245 whole entry, looked up): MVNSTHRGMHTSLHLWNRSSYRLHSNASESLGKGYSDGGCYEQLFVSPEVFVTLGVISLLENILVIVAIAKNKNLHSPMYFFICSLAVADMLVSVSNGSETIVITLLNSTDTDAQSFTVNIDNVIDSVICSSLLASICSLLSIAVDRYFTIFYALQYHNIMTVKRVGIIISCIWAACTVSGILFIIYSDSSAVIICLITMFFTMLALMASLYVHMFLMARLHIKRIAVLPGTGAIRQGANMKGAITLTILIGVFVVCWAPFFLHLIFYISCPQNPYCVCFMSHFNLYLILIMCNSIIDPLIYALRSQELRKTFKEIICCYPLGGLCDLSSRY
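System: U2OS cells stably expressing human melanocortin 4 receptor (MC4R). Reagent: Melanotan II challenge after compound preincubation. Doses: 6.5 µM. Times: 30-min compound, 1-h challenge, 1-h detection, room temperature. Measured by: TR-FRET with Eu-cAMP and labeled anti-cAMP, 671 nm. Replicates: singlicate.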
HTR5A ag = activates human HTR5A in OPRM1-OPRD1 agonist counter-screen; 340,000 compounds, 0.61% hits; HTR5A agonist assay, luminescence, cell-based; activation, % at 9.3 µM; P47898; in the data active = activation mostly above about 9.5%, no sharp cut-off; inactive = mostly below about 7.6%;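 note: 0% = cells with vehicle only and 100% = reference agonist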
HTR5A inv ag = HTR5A inverse agonism, opioid heterodimer counter-screen; inhibition, % at 9.3 µM; 340,000 compounds, 0.083% hits; AID 504634; HTR5A cell line, luminescence; P47898; in the data active = inhibition mostly above about 23%, no sharp cut-off; inactive = mostly below about 18%;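 note: 0% = cells with DMSO and 100% = no-cell wells with DMSO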
MOR-DOR ag = agonists of human mu-delta opioid receptor heterodimerization; cells, OPRM1-OPRD1 heterodimerization, luminescence; activation, % at 9.3 µM; 340,000 compounds, 0.3% hits;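 note: 0% = vehicle-treated cells and 100% = reference agonist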
MC4R ag barr = activates human MC4R beta-arrestin recruitment. P32245. U2OS MC4R beta-arrestin complementation, luminescence; percent of melanotan II response, DMSO zero. activation, % at 8.9 µM. AID 540308. 360,000 compounds, 0.98% hits;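 active = activation above a per-plate cutoff, the mean activation of sample wells on that plate plus 3 SD, cut at about 8% in these data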
MOR-DOR inv ag = inverse agonist of human OPRM1-OPRD1 heterodimerization. P35372+P41143. 340,000 compounds, 0.21% hits. AID 504357. cell-based MOR-DOR heterodimer luminescence, inverse agonism. inhibition, % at 9.3 µM; in the data active = inhibition above about 22%, passing the limit was not always enough;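 note: 0% = cells with DMSO and 100% = wells without cells with DMSO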
OPRM1-D1 ag cf = OPRM1-OPRD1 heterodimer agonism, confirmation | shares compounds with MOR-DOR ag | 830 compounds, 45% hits | cells, MOR-DOR heterodimerization, luminescence complementation | activation, % at 9.3 µM | AID 504904;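 note: 0% = vehicle-treated cells and 100% = reference agonist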
HTR5A ag ctr2 = counter-screen for OPRM1-OPRD1 agonists: human HTR5A agonism; HTR5A agonist counterscreen, cell luminescence; shares compounds with MOR-DOR ag; AID 504905; 830 compounds, 8% hits; activation, % at 9.3 µM; in the data active = activation above about 17%;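 note: 0% = vehicle-treated cells and 100% = reference agonist response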
cAMP nonselect = counter-screen for MC4R antagonists: nonselective cAMP signaling inhibitors. shares compounds with MC4R antagonist. parental U2OS, forskolin cAMP, LANCE TR-FRET. inhibition, % at 6.5 µM. 1,600 compounds, 26% hits;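 active = mean inhibition over triplicates above the low-control well mean plus 3 SD, set per campaign, cut at about 13% in these data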;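 note: signal is single emission at 671 nm which falls as cellular cAMP rises; 0% = forskolin-stimulated wells and 100% = buffer without forskolin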
MC4R antag conf = human MC4R cAMP antagonism confirmation; 1,600 compounds, 27% hits; shares compounds with MC4R antagonist; MC4R-expressing cells, MTII-stimulated cAMP, TR-FRET; inhibition, % at 6.5 µM; AID 602195; in the data active = inhibition above about 29%;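 note: 0% = agonist stimulated wells alone and 100% = agonist stimulated wells plus saturating reference antagonist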
Active calls of the source: *; i = inactive; · = no result shown. Cut-off read from the data, not from the text of the source, unless noted: active = activation above about 18%; inactive = the rest.

SMILES	MC4R antagonist	HTR5A ag	HTR5A inv ag	MOR-DOR ag	MC4R ag barr	MOR-DOR inv ag	OPRM1-D1 ag cf	HTR5A ag ctr2	others
Cc1sc(NC(=O)CSc2nnc3scc(-c4ccccc4)n23)c(C#N)c1C	6	3	-27	19*	16*	-105	0	3
Cc1ccc(NC(=O)CSc2nnc3c(n2)[nH]c2ccccc23)cc1	17	11	8	-1	-1	7	·	·
Cc1cccc(CC(Cc2nc3ccccc3[nH]2)c2nc3ccccc3[nH]2)c1 (stereo not drawn)	19	-5	12	18*	6	-109	2	-4
O=C(N/N=C/c1cccc(O)c1)c1csc2ccccc12	19	1	13	3	1	-11	·	·
OCC1(CCc2ccccc2)CCN(Cc2cccn2-c2cccnc2)CC1	4	-12	3	144*	-1	i	384*	2
CCOC(=O)CSc1cc(CS(=O)c2ccc(Cl)cc2)nc(-c2ccccc2)n1 (stereo not drawn)	2	1	-8	4	1	-19	·	·
COc1ccc(C(=O)NNC(=S)NC(=O)c2cc(-c3ccccc3)nc3ccccc23)cc1	15	-2	21	2	-3	-9	·	·
COc1ccc(C(=O)N2CCC(n3nccc3NC(=O)C3CC3)CC2)cc1F	7	1	16	-4	-1	13	·	·
O=C(CN(c1cccc([N+](=O)[O-])c1)S(=O)(=O)c1ccccc1)NCc1cccnc1	0	5	-13	1	-2	-5	·	·
FC(F)(F)c1ccc(C2[C@H]3CN(Cc4cccnc4)[C@H](c4ccccc4)C34CC2(c2cccnc2)C4)cc1 (stereo partly drawn)	4	-1	-5	49*	-1	-273	68*	-4
O=C(NCCc1ccccc1)C(=O)NCC1OCCN1S(=O)(=O)c1ccc(Cl)cc1 (stereo not drawn)	-4	-4	11	-1	-2	8	·	·
Cc1nn(C)cc1/C=N/NC(=O)Cn1cncn1	18	·	·	·	0	·	·	·
C#CC(=O)N(c1cc(OC)ccc1OC)C(C(=O)NC1CCCC1)c1cccs1 (stereo not drawn)	33*	15	-27	37*	16*	-221	18	20*	cAMP nonselect=-34;MC4R antag conf=22
O=c1cc(C2CCCCC2)[nH]c(=O)[nH]1	3	1	-5	-1	-2	4	·	·
COc1ccccc1NC(=O)C1CCCN(S(=O)(=O)c2c(C)noc2C)C1 (stereo not drawn)	1	1	17	-3	0	14	·	·
Cc1ccc2c(Cl)c(Cc3ccccc3)c(=S)[nH]c2n1	1	0	-2	21*	-3	-104	35*	-2
CCn1cc(CN2CCC(n3nccc3NC(=O)CCc3ccccc3)CC2)cn1	11	1	-5	31*	-1	-176	18	0
Cc1cc2[nH]c3c4ccccc4nc(C)c3c2cc1C	15	6	-22	35*	24*	-172	68*	14
O=C(CSc1cccc[n+]1[O-])Nc1ccc([N+](=O)[O-])cc1Cl	8	1	-1	0	-2	-1	·	·
CCCCCCCN(c1ccccc1)[C@@H]1C[C@H]2CCCC(=O)N3CC[C@@H](C1)[C@@H]23	34*	1	4	19*	4	-106	0	1	cAMP nonselect=-7;MC4R antag conf=34*
CCN1CCN(Cc2ccc(NC(=O)c3cc(NC(=O)c4cc(C)on4)cc(OC)c3)cc2C(F)(F)F)CC1	-6	0	-2	2	0	-9	·	·

From PubChem BioAssay
